Key:
[1] = Therapeutic index (IC50/EC50) was determined; settings: read-out: TI
Outline: (§1)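 H9 T-cells (3 × 10^5 cells/mL) in RPMI 1640 with 10% FCS at 37 °C, 5% CO2, infected with HIV-1 IIIB (125 TCID50). Medium replaced on days 1 and 4 post-infection. Supernatant p24 antigen capture read on day 6. EC50 is the concentration suppressing replication by 50%; TI = IC50/EC50. AZT run as positive control. Averages of at least two experiments.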

[2] = system: Human immunodeficiency virus 1; test: Concentration required to inhibit HIV-1 replication in acutely infected H9 lymphocytes by 50%; assay type: functional, organism-based; outline: as §1
[3] = system: H9; test: Concentration required to inhibit uninfected H9 cell growth by 50%; assay type: functional, cell-based; settings: Homo sapiens
Outline: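 Mock-infected H9 cells handled in parallel under the same conditions as the infection assay, without virus. Viability read by XTT on day 6. IC50 is the concentration toxic to 50% of mock-infected cells. Averages of at least two experiments.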

[4] = system: Rattus norvegicus; test: Volume distribution of compound in male Sprague-Dawley rats following an intravenous bolus dose at 10-20 mg/kg; assay type: ADME, organism-based; settings: in vivo
Outline: (§2)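 Adult male Sprague–Dawley rats (approx. 250 g) dosed iv at 10-20 mg/kg and orally as a suspension at 25 mg/kg. Nine 0.4 mL blood samples taken over 8 h. Plasma levels measured by reversed-phase HPLC with UV (320 nm) and fluorescence (ex 320/em 380 nm) detection. Detection limit approx. 50 ng/mL (UV) and 10 ng/mL (fluorescence) from 0.10 mL plasma. Parameters from noncompartmental analysis; half-life from the terminal log-linear phase; N=3–4 rats.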

[5] = system: Rattus norvegicus; test: Half-life in male Sprague-Dawley rats following an intravenous bolus dose at 10-20 mg/kg; assay type: ADME, organism-based; settings: in vivo; outline: as §2
[6] = system: Rattus norvegicus; test: Bioavailability in rat (Sprague-Dawley) (male) (dose 10-20 mg/kg); assay type: ADME, organism-based; settings: in vivo; outline: as §2
[7] = system: Rattus norvegicus; test: Clearance in male Sprague-Dawley rats following an intravenous bolus dose at 10-20 mg/kg; assay type: ADME, organism-based; settings: in vivo
[8] = system: Rattus norvegicus; test: Vss in male Sprague-Dawley rats following an intravenous bolus dose at 10-20 mg/kg; assay type: ADME, organism-based; settings: in vivo; outline: as §2
[9] = Bioavailability in male Sprague-Dawley rats following an intravenous bolus dose at 10-20 mg/kg; assay type: ADME, organism-based; settings: rat, in vivo; outline: as §2

SMILES	selectivity ratio [1]	EC50 [2]	IC50 [3]	Vd [4]	T1/2 [5]	F [6]	CL [7]	Vss [8]	bioavailability [9]
Cc1c(CBr)c(=O)oc2c3c(ccc12)OC(C)(C)[C@H](OC(=O)C12CCC(C)(C(=O)O1)C2(C)C)[C@@H]3OC(=O)C12CCC(C)(C(=O)O1)C2(C)C (stereo partly specified)	> 190000	0.00011 µM	> 20.9 µM						
Cc1cc(=O)oc2c3c(c(CN)cc12)OC(C)(C)[C@H](OC(=O)C12CCC(C)(C(=O)O1)C2(C)C)[C@@H]3OC(=O)C12CCC(C)(C(=O)O1)C2(C)C (stereo partly specified)	> 102	0.148 µM	> 15 µM						
CC1(C)Oc2ccc3ccc(=O)oc3c2[C@@H](OC(=O)C23CCC(C)(C(=O)O2)C3(C)C)[C@H]1OC(=O)C12CCC(C)(C(=O)O1)C2(C)C (stereo partly specified)	> 328	0.049 µM	> 16.1 µM						
CCN(CC)Cc1cc2ccc3c(c2oc1=O)[C@@H](OC(=O)C12CCC(C)(C(=O)O1)C2(C)C)[C@@H](OC(=O)C12CCC(C)(C(=O)O1)C2(C)C)C(C)(C)O3 (stereo partly specified)	> 4	3.67 µM	> 14.1 µM						
CC1(C)Oc2ccc3cc(CO)c(=O)oc3c2[C@@H](OC(=O)C23CCC(C)(C(=O)O2)C3(C)C)[C@H]1OC(=O)C12CCC(C)(C(=O)O1)C2(C)C (stereo partly specified)	806	0.029 µM	23 µM						
CC1(C)Oc2ccc3cc(CBr)c(=O)oc3c2[C@@H](OC(=O)C23CCC(C)(C(=O)O2)C3(C)C)[C@H]1OC(=O)C12CCC(C)(C(=O)O1)C2(C)C (stereo partly specified)	> 186	0.059 µM	> 11.1 µM						
CC(=O)OCc1c(C)c2ccc3c(c2oc1=O)[C@@H](OC(=O)C12CCC(C)(C(=O)O1)C2(C)C)[C@@H](OC(=O)C12CCC(C)(C(=O)O1)C2(C)C)C(C)(C)O3 (stereo partly specified)	567	0.026 µM	14.8 µM						
CC(=O)OCc1cc2c(C)cc(=O)oc2c2c1OC(C)(C)[C@H](OC(=O)C13CCC(C)(C(=O)O1)C3(C)C)[C@@H]2OC(=O)C12CCC(C)(C(=O)O1)C2(C)C (stereo partly specified)	> 26	0.544 µM	> 14.1 µM						
Cc1cc(=O)oc2c3c(c(CBr)cc12)OC(C)(C)[C@H](OC(=O)C12CCC(C)(C(=O)O1)C2(C)C)[C@@H]3OC(=O)C12CCC(C)(C(=O)O1)C2(C)C (stereo partly specified)	> 88	0.156 µM	> 13.7 µM						
Cc1cc(=O)oc2c3c(c(CO)cc12)OC(C)(C)[C@H](OC(=O)C12CCC(C)(C(=O)O1)C2(C)C)[C@@H]3OC(=O)C12CCC(C)(C(=O)O1)C2(C)C (stereo partly specified)	> 135	0.111 µM	> 15 µM	5.9 L/kg	0.867 h	Not detected	284 L/h/kg	3.89 L/kg	
CC1(C)Oc2ccc3cc(CN)c(=O)oc3c2[C@@H](OC(=O)C23CCC(C)(C(=O)O2)C3(C)C)[C@H]1OC(=O)C12CCC(C)(C(=O)O1)C2(C)C (stereo partly specified)	> 23	0.677 µM	> 15.4 µM						
Cc1c(CO)c(=O)oc2c3c(ccc12)OC(C)(C)[C@H](OC(=O)C12CCC(C)(C(=O)O1)C2(C)C)[C@@H]3OC(=O)C12CCC(C)(C(=O)O1)C2(C)C (stereo partly specified)	5800	0.004 µM	24.9 µM	22.9 L/kg	3.12 h		284 L/h/kg	18.5 L/kg	15%
CC(=O)OCc1cc2ccc3c(c2oc1=O)[C@@H](OC(=O)C12CCC(C)(C(=O)O1)C2(C)C)[C@@H](OC(=O)C12CCC(C)(C(=O)O1)C2(C)C)C(C)(C)O3 (stereo partly specified)	676	0.017 µM	11.6 µM						
Cc1cc(=O)oc2c3c(ccc12)OC(C)(C)[C@H](OC(=O)C12CCC(C)(C(=O)O1)C2(C)C)[C@@H]3OC(=O)C12CCC(C)(C(=O)O1)C2(C)C (stereo partly specified)		0.0015 µM	23.6 µM	12 L/kg	2.42 h	Not detected		10.1 L/kg	
Cc1cn([C@H]2C[C@H](N=[N+]=[N-])[C@@H](CO)O2)c(=O)[nH]c1=O [ZIDOVUDINE]		0.187 µM							
